Data: ChEMBL document CHEMBL3779855, “In vitro screening of 2-(1H-imidazol-1-yl)-1-phenylethanol derivatives as antiprotozoal agents and docking studies on Trypanosoma cruzi CYP51” (Eur J Med Chem, 2016)

Experiments:
[1] = Selectivity index, ratio of IC50 for human MRC5 cells to IC50 for nifurtimox-sensitive amastigote stage of Trypanosoma cruzi tulahuen CL2 infected in human MRC5 cells; format: toxicity, cell-based; conditions: read-out: Ratio IC50
Trypanosoma cruzi [2] = experiment: Antiparasitic activity against nifurtimox-sensitive amastigote stage of Trypanosoma cruzi tulahuen CL2 infected in human MRC5 cells; format: functional, organism-based
Leishmania infantum = experiment: Antiparasitic activity against amastigote stage of Leishmania infantum MHOM/MA-BE/67 infected in mouse peritoneal macrophages after 5 days by Giemsa staining based microscopic analysis; format: functional, organism-based; conditions: MHOM/MA-BE/67, 120 h
[3] = test system: Trypanosoma brucei rhodesiense; experiment: Antiparasitic activity against suramin-sensitive trypomastigote stage of Trypanosoma brucei rhodesiense squib-427 infected in human MRC5 cells after 4 days by Alamar blue staining based fluorimetric analysis; format: functional, organism-based; conditions: squib-427, 96 h
Plasmodium falciparum = experiment: Antiparasitic activity against chloroquine-resistant erythrocytic stage of Plasmodium falciparum K1 infected in […] after 72 hrs by NBT staining based spectroscopic analysis; format: functional, organism-based; conditions: K1, 72 h
MRC5 = experiment: Cytotoxicity against human MRC5 cells assessed as cell viability after 4 to 7 days by Alamar Blue staining based fluorometric analysis
Trypanosoma cruzi [4] = experiment: Potency index, ratio of benznidazole IC50 to compound IC50 for nifurtimox-sensitive amastigote stage of Trypanosoma cruzi tulahuen CL2 infected in human MRC5 cells; format: functional
[5] = Metabolic stability in human liver microsomes at 50 uM after 60 mins by LC-UV-MS analysis in the presence of NADPH-generating system; format: ADME; conditions: read-out: Stability
In short: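 Test compound at 50 μM in pH 7.4 phosphate buffer with 2% DMSO, incubated at 37°C for 60 min with human liver microsomal protein and an NADPH-generating system. The reaction was then stopped, and parent drug and metabolites were measured by LC-UV-MS.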

SMILES	selectivity ratio [1]	IC50 (Trypanosoma cruzi [2]) [µM]	IC50 (Leishmania infantum) [µM]	IC50 [3] [µM]	IC50 (Plasmodium falciparum) [µM]	IC50 (MRC5) [µM]	Ratio IC50 (Trypanosoma cruzi [4])	remaining at 1 h, 50 µM [5] [%]
O=C(OC(Cn1ccnc1)c1ccc(F)cc1)c1ccc(-c2ccccc2)cc1 (racemic)	10.9	0.71	32.2	32.2	0.6	7.8		
Cc1ccc(C(=O)Nc2ccc(S(=O)(=O)O)c3cc(S(=O)(=O)O)cc(S(=O)(=O)O)c23)cc1NC(=O)c1cccc(NC(=O)Nc2cccc(C(=O)Nc3cc(C(=O)Nc4ccc(S(=O)(=O)O)c5cc(S(=O)(=O)O)cc(S(=O)(=O)O)c45)ccc3C)c2)c1 [SURAMIN]				0.02				
O=C(Nc1ccc(N2CCN(C(=O)c3ccco3)CC2)cc1)O[C@H](Cn1ccnc1)c1ccc(F)cc1	288	0.13	> 64	> 64	5.2	37.5		
O=C(O[C@H](Cn1ccnc1)c1ccc(F)cc1)c1ccc(-c2ccccc2)cc1	16.3	0.49	34.6	33.7	2	8		
O=C(OC(Cn1ccnc1)c1ccc(Cl)cc1)N1CCN(C(=O)c2ccco2)CC1 (racemic)	> 10.9	5.84	> 64	> 64	10.7	> 64		
CCS(=O)(=O)N1CCN(c2ccc(NC(=O)OC(Cn3ccnc3)c3ccc(F)cc3)cc2)CC1 (racemic)	> 1600	0.04	38	> 64	17.2	> 64	50	99
O=C(Cn1ccnc1[N+](=O)[O-])NCc1ccccc1 [BENZNIDAZOLE]		1.95						
O=C(OC(Cn1ccnc1)c1ccc(Cl)cc1)N1CCN(c2ccc([N+](=O)[O-])cc2)CC1 (racemic)	9.4	0.87	8	8	2.4	8.2		
O=C(Nc1ccc(N2CCN(C(=O)c3ccco3)CC2)cc1)O[C@@H](Cn1ccnc1)c1ccc(F)cc1	15.4	1.72	> 64	> 64	4	26.5		
O=C(O[C@@H](Cn1ccnc1)c1ccc(F)cc1)c1ccc(-c2ccccc2)cc1	> 35.6	1.8	> 64	> 64	2.3	> 64		
O=C(O[C@H](Cn1ccnc1)c1ccc(F)cc1)N1CCN(c2ccc([N+](=O)[O-])cc2)CC1	1.5	5.44	> 64	> 64	1.3	8.2		
O=C(OC(Cn1ccnc1)c1ccc(Cl)cc1)c1ccc(-c2ccccc2)cc1 (racemic)	15	0.48	12.7	32.4	1.9	7.2		
CCCCCCCCCCCCCCCCOP(=O)([O-])OCC[N+](C)(C)C [MILTEFOSINE]			10.4					
O=C(O[C@@H](Cn1ccnc1)c1ccc(Cl)cc1)N1CCN(c2ccc([N+](=O)[O-])cc2)CC1	8.7	1	12.7	32.2	2.2	8.7		
CC/C(=C(\c1ccccc1)c1ccc(OCCN(C)C)cc1)c1ccccc1 [TAMOXIFEN]						10.9		
O=C(Nc1ccc(N2CCN(C(=O)c3ccco3)CC2)cc1)OC(Cn1ccnc1)c1ccc(F)cc1 (racemic)	33.4	0.79	28.9	32.9	4	26.4		99
O=C(OC(Cn1ccnc1)c1ccc(-c2ccccc2)cc1)c1ccc(-c2ccccc2)cc1 (racemic)	3.2	2.72	8	29.1	7.7	8.8		
O=C(O[C@@H](Cn1ccnc1)c1ccc(F)cc1)N1CCN(c2ccc([N+](=O)[O-])cc2)CC1	7	1.23	20.3	32.2	1.2	8.7		
O=C(O[C@H](Cn1ccnc1)c1ccc(Cl)cc1)c1ccc(-c2ccccc2)cc1	14.6	0.56	32	30.1	2.1	8.2		
O=C(O[C@H](Cn1ccnc1)c1ccc(Cl)cc1)N1CCN(c2ccc([N+](=O)[O-])cc2)CC1	6.4	1.32	12.7	> 64	1.5	8.5		
O=C(OC(Cn1ccnc1)c1ccc(F)cc1)N1CCN(c2ccc([N+](=O)[O-])cc2)CC1 (racemic)	9.2	1.68	27.2	27.2	2.6	15.5		
O=C(O[C@@H](Cn1ccnc1)c1ccc(Cl)cc1)c1ccc(-c2ccccc2)cc1	39	0.2	> 64	32.4	2	7.8		
